Results reported in ChEMBL document CHEMBL4196013, “Ridaifen-F conjugated with cell-penetrating peptides inhibits intracellular proteasome activities and induces drug-resistant cell death” (Eur J Med Chem, 2018).
Activity calls are given as the source filed them. No cut-off for these calls is given here. Peptide text beside a SMILES is read from it. * marks the point of attachment. X1 = CCC(=C(c1ccc(OCCN2CCCCCC2)cc1)c1ccc(OCCN2CCCCCC2)cc1)c1cccc(C(=O)*)c1

Key:
[1] = biological target: T1, Proteasome Macropain subunit MB1 (Homo sapiens, UniProt P28074); experiment: Inhibition of chymotrypsin-like activity of human 26S proteasome using Suc-LLVY-MCA as substrate measured for 1 hr by fluorescence assay
T1 sequence (P28074 whole entry): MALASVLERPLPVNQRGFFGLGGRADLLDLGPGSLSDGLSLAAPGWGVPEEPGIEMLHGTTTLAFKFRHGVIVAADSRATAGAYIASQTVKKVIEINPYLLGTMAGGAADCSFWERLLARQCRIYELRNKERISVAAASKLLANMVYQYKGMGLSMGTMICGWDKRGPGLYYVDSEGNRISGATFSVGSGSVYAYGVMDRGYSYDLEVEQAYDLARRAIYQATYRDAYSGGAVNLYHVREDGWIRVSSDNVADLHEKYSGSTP
How it was run: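 Purified 26S proteasome with 50 µM fluorogenic substrate in 50 mM HEPES pH 7.5, 40 mM KCl, 5 mM MgCl₂, BSA, 0.5 mM ATP, 1 mM DTT. Inhibitor range 0.1–40 µM. AMC fluorescence monitored 1 h at 37 °C. IC₅₀ from inhibition curves; n = 3.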

[2] = biological target: T1, Proteasome Macropain subunit MB1; experiment: Inhibition of chymotrypsin-like activity of human 20S proteasome using Suc-LLVY-MCA as substrate measured for 1 hr by fluorescence assay
How it was run: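 Purified human 20S proteasome with 50 µM fluorogenic substrate in 25 mM HEPES pH 8.0, 0.5 mM EDTA, 0.03% SDS. Inhibitor range 0.1–10 µM, with the table footnote giving 0.5–8 µM. IC₅₀ from inhibition curves; n = 3.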

[3] = biological target: T1, Proteasome Macropain subunit MB1; experiment: Inhibition of chymotrypsin-like activity of 26S proteasome in human RPMI8226 cells using […] as substrate after 24 to 48 hrs by luminescence-based assay; type: cell-based
How it was run: (§1)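 Intracellular proteasome assay. Cells seeded in triplicate at 5 × 10³ cells/well and incubated 24 or 48 h with 0.1–10 µM inhibitor, 0.5% final DMSO. Proteasome-Glo reagent with aminoluciferin-linked peptide substrates lyses the cells; luminescence read after 15 min. IC₅₀ taken from inhibition curves.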

[4] = biological target: T1, Proteasome Macropain subunit MB1; experiment: Inhibition of chymotrypsin-like activity of 26S proteasome in human KMS11 cells using […] as substrate after 24 to 48 hrs by luminescence-based assay; type: cell-based; how it was run: as §1
KMS-11 [5] = experiment: Cytotoxicity against human KMS11 cells at 10 uM by CellTiter-Glo assay; type: functional, cell-based; conditions: TDE = time-dependent effect
How it was run: (§2)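 Cells cultured with each compound at 10 µM, with viability followed over time by ATP assay. Mock-treated cells define 100%; values are means of three independent experiments.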

RPMI-8226 [6] = experiment: Cytotoxicity against human RPMI8226 cells assessed as reduction in cell viability at 10 uM after 2 to 48 hrs by CellTiter-Glo assay; type: functional, cell-based; how it was run: as §2
KMS-11 [7] = experiment: Cytotoxicity against human KMS11 cells after 24 to 48 hrs by CellTiter-Glo assay; type: functional
How it was run: (§3)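 RPMI8226 or KMS-11 cells seeded in triplicate wells at 5 × 10² cells/well and exposed to 0.1–10 µM compound (DMSO) for 24 or 48 h. Survival read as cellular ATP level; Cyt₅₀ derived from concentration–survival curves.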

RPMI-8226 [8] = experiment: Cytotoxicity against human RPMI8226 cells after 24 to 48 hrs by CellTiter-Glo assay; type: functional; how it was run: as §3
[9] = biological target: T1, Proteasome Macropain subunit MB1; experiment: Inhibition of chymotrypsin-like activity of human 26S proteasome using Z-LLE-MCA as substrate measured for 1 hr in presence of ATPgammaS by fluorescence assay

Row | IC50 [1] [µM] | IC50 [2] [µM] | IC50 [3] [µM] | IC50 [4] [µM] | IC50 [9] [µM] | Molecule | Activity (KMS-11 [5]) | Activity (RPMI-8226 [6]) | CC50 (KMS-11 [7]) [µM] | CC50 (RPMI-8226 [8]) [µM]
1 | > 40 | > 8 |  |  |  | CCC(=C(c1ccc(OCCN2CCCCCC2)cc1)c1ccc(OCCN2CCCCCC2)cc1)c1cccc(CNC(=O)CN[C@@H](CCCNC(=N)N)C(=O)N[C@@H](CCCNC(=N)N)C(=O)N[C@@H](CCCNC(=N)N)C(=O)N[C@@H](CCCNC(=N)N)C(=O)N[C@@H](CCCNC(=N)N)C(=O)N[C@@H](CCCNC(=N)N)C(=O)NC(C)=O)c1 |  |  |  | 
2 | 9.4 | > 40 | 2.1 | 2.1 | 6 | CCC(=C(c1ccc(OCCN2CCCCCC2)cc1)c1ccc(OCCN2CCCCCC2)cc1)c1cccc(C(=O)NCC(=O)N[C@@H](CCCNC(=N)N)C(=O)N[C@@H](CCCNC(=N)N)C(=O)N[C@@H](CCCNC(=N)N)C(=O)N[C@@H](CCCNC(=N)N)C(=O)N[C@@H](CCCNC(=N)N)C(=O)N[C@@H](CCCNC(=N)N)C(=O)N[C@@H](CCCNC(=N)N)C(=O)N[C@@H](CCCNC(=N)N)C(=O)NC(C)=O)c1 | Tde | Active | 4.5 | 2.7
3 | 24 | 6.1 |  |  |  | CCC(=C(c1ccc(OCCN2CCCCCC2)cc1)c1ccc(OCCN2CCCCCC2)cc1)c1cccc(C(=O)NCC(=O)N[C@@H](CC(C)C)C(=O)N[C@@H](CC(C)C)C(=O)N[C@@H](CCC(=O)O)C(N)=O)c1 |  |  |  | 
4 | 26 | 0.89 |  |  |  | CCC(=C(c1ccc(OCCN2CCCCCC2)cc1)c1ccc(OCCN2CCCCCC2)cc1)c1cccc(C(=O)NCC(=O)N[C@@H](CC(C)C)C(=O)N[C@@H](CC(C)C)C(=O)N[C@H](C(=O)N[C@@H](Cc2ccc(O)cc2)C(N)=O)C(C)C)c1 (X1-GLLVY-NH2) |  |  |  | 
5 | > 40 | 4.58 |  |  |  | CC[C@]1(O)C[C@@H]2CN(CCc3c([nH]c4ccccc34)[C@@](C(=O)OC)(c3cc4c(cc3OC)N(C)[C@H]3[C@@](O)(C(=O)OC)[C@H](OC(C)=O)[C@]5(CC)C=CCN6CC[C@]43[C@@H]65)C2)C1 [VINBLASTINE] |  |  |  | 
6 | > 40 | > 8 |  |  |  | Ac-RRRRRRRRG-OH |  |  |  | 
7 | > 40 | 0.37 |  |  |  | CCC(=C(c1ccc(OCCN2CCCCCC2)cc1)c1ccc(OCCN2CCCCCC2)cc1)c1cccc(CNC(=O)CN[C@@H](CC(C)C)C(=O)N[C@@H](CC(C)C)C(=O)N[C@H](C(=O)N[C@@H](Cc2ccc(O)cc2)C(=O)NC(C)=O)C(C)C)c1 |  |  |  | 
8 | 5.5 | > 50 | 5.7 | 6.3 | 2.4 | CCC(=C(c1ccc(OCCN2CCCCCC2)cc1)c1ccc(OCCN2CCCCCC2)cc1)c1cccc(C(=O)NCC(=O)N[C@@H](CCCNC(=N)N)C(=O)N[C@@H](CCCNC(=N)N)C(=O)N[C@@H](CCCNC(=N)N)C(=O)N[C@@H](CCCNC(=N)N)C(=O)N[C@@H](CCCNC(=N)N)C(=O)N[C@@H](CCCNC(=N)N)C(=O)N[C@@H](CCCNC(=N)N)C(=O)N[C@@H](CCCNC(=N)N)C(N)=O)c1 | Tde | Active | 7.2 | 4.3
9 | 5 | 1.1 |  |  |  | CCC(=C(c1ccc(OCCN2CCCCCC2)cc1)c1ccc(OCCN2CCCCCC2)cc1)c1cccc(C(=O)NCC(=O)N[C@@H](CC(C)C)C(=O)N[C@@H](CC(C)C)C(=O)N[C@@H](CC(C)C)C(=O)NCC(=O)NCC(=O)NCC(=O)NCC(N)=O)c1 (X1-GLLLGGGG-NH2) |  |  |  | 
10 | > 40 | > 8 |  |  |  | CCC(=C(c1ccc(OCCN2CCCCCC2)cc1)c1ccc(OCCN2CCCCCC2)cc1)c1cccc(CNC(=O)CN[C@@H](CCCNC(=N)N)C(=O)N[C@@H](CCCNC(=N)N)C(=O)N[C@@H](CCCNC(=N)N)C(=O)N[C@@H](CCCNC(=N)N)C(=O)NC(C)=O)c1 |  |  |  | 
11 | > 40 | > 8 |  |  |  | N=C(N)NCCC[C@H](NC(=O)[C@H](CCCNC(=N)N)NC(=O)[C@H](CCCNC(=N)N)NC(=O)[C@H](CCCNC(=N)N)NC(=O)[C@H](CCCNC(=N)N)NC(=O)[C@H](CCCNC(=N)N)NC(=O)[C@H](CCCNC(=N)N)NC(=O)[C@H](CCCNC(=N)N)NC(=O)CN)C(N)=O |  |  |  | 
12 | > 40 | > 8 |  |  |  | CCC(=C(c1ccc(OCCN2CCCCCC2)cc1)c1ccc(OCCN2CCCCCC2)cc1)c1cccc(C(=O)NCC(=O)N[C@@H](CCCNC(=N)N)C(=O)N[C@@H](CCCNC(=N)N)C(=O)N[C@@H](CCCNC(=N)N)C(=O)N[C@@H](CCCNC(=N)N)C(=O)N[C@@H](CCCNC(=N)N)C(=O)N[C@@H](CCCNC(=N)N)C(N)=O)c1 |  |  |  | 
13 | 9.1 | 0.89 |  |  |  | CCC(=C(c1ccc(OCCN2CCCCCC2)cc1)c1ccc(OCCN2CCCCCC2)cc1)c1cccc(C(=O)NCC(=O)N[C@@H](CC(C)C)C(=O)N[C@@H](CC(C)C)C(=O)N[C@H](C(=O)N[C@@H](Cc2ccc(O)cc2)C(=O)NCC(=O)NCC(N)=O)C(C)C)c1 (X1-GLLVYGG-NH2) |  |  |  | 
14 | > 100 | 1.02 | 11 |  |  | CCC(=C(c1ccc(OCCN2CCCCCC2)cc1)c1ccc(OCCN2CCCCCC2)cc1)c1ccccc1 | Tde | Active |  | 3.6
15 | > 40 | > 8 |  |  |  | CCC(=C(c1ccc(OCCN2CCCCCC2)cc1)c1ccc(OCCN2CCCCCC2)cc1)c1cccc(C(=O)NCC(=O)N[C@@H](CCCNC(=N)N)C(=O)N[C@@H](CCCNC(=N)N)C(=O)N[C@@H](CCCNC(=N)N)C(=O)N[C@@H](CCCNC(=N)N)C(N)=O)c1 (X1-GRRRR-NH2) |  |  |  | 
